Read-outs that look alike come from different tables or passages of the source.
Tests used:
[1] = test system: gut microbiota (intestinal bacteria incubation system); test: Metabolism of SNZ by intestinal bacteria in vitro; format: in vitro ADME, Balb/c mice; details: SNZ 10 μg/mL; for course of metabolite content in intestinal bacteria incubation: 0-2 h
How it was run: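 Contents of male Balb/c intestine were mixed 1:30 (w/v) in anaerobic medium, kept under N2 and pre-incubated 30 min at 37 °C. Test compound was present at a final 10 μg/mL, and inactivated bacteria medium served as negative control. Shaking at 37 °C, 200 rpm was done in two separate runs: 0, 1, 2, 6, 12 and 24 h, then 0, 15, 30, 60, 90 and 120 min. Parent and metabolite contents were followed over time.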

[2] = Pharmacokinetics after oral SNZ in normal Balb/c mice and pseudo-germfree; format: in vivo; details: oral SNZ 109.2 mg/kg; for Cmax / half-life / Tmax: Balb/c, mouse, po, 109.2 mg/kg; for Cmax / half-life / Tmax / AUC(0−t) / AUC(0−∞): plasma, mean
[3] = Pharmacokinetics after oral SNZ in tumor mice and PGF tumor mice; format: in vivo, Balb/c mice; details: oral SNZ 109.2 mg/kg
[4] = Tissue distribution after oral SNZ in tumor bearing mice; format: in vivo, Balb/c mice; details: 20 min after oral SNZ 109.2 mg/kg; for tissues in which the metabolite is distributed: tumor mice
How it was run: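 Three tumour-bearing mice per group, conventional or PGF, were fasted overnight and dosed orally at 109.2 mg/kg. After 20 min they were anaesthetised with 20% urethane and PBS-perfused. Organs and tumour were homogenised in 3 volumes of PBS. 100 μL homogenate was mixed with 300 μL methanol containing glipizide (100 ng/mL), vortexed 1 min and centrifuged at 14,000 rpm for 10 min. Supernatant was analysed by HPLC-MS/MS.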

[5] = test system: carboxylesterase of gut microbiota; format: in vitro ADME, Balb/c mice; details: for inhibition rate of tyrosol production: 120 min, SNZ 10 μg/mL, vs control group
How it was run: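 Gut bacteria incubations were set up as for the microbial metabolism assay, with test compound at a final 10 μg/mL. The carboxylesterase inhibitor BNPP was added at 1, 5 or 10 mM; cultures without BNPP served as control. Incubation was at 37 °C for 0, 15, 30, 60, 90 and 120 min. Inhibition of tyrosol production at 120 min was expressed relative to control.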

[6] = tumor mice (column head Normal), plasma, mean
[7] = PK parameters in PGF could not be fitted

Row | course of metabolite content in intestinal bacteria incubation [1] | Cmax ([2]; normal Balb/c mice) | half-life ([2]; t1/2, normal Balb/c mice) | Tmax ([2]; normal Balb/c mice) | AUC(0−t) ([2]; normal Balb/c mice) | AUC(0−∞) ([2]; normal Balb/c mice) | AUC(0−t) [3, 6] | AUC(0−∞) [3, 6] | amount detected in tumor tissue of tumor mice compared with PGF tumor mice [4] | SMILES | tissues in which the metabolite is distributed [4] | further results
1 | gradually decreased | 257 ng/mL | 90.8 min | 44 min | 33814.78 µg/L/min | 36004.16 µg/L/min | 22373.93 µg/L/min | 23773.54 µg/L/min | a large amount | OC[C@H]1O[C@@H](OCCc2ccc(O)cc2)[C@H](O)[C@@H](O)[C@@H]1O [Salidroside, salidroside] | liver, kidney, stomach, small intestine, etc. | highest peak concentration of metabolite in intestinal bacteria incubation ([1]; peak at 15 min): 3.29 µg/mL; Cmax ([2]; PGF mice): 82.7 ng/mL; half-life ([2]; t1/2, PGF mice): 14.2 min; Tmax ([2]; PGF mice): 16 min; AUC(0−t) ([2]; PGF mice): 3079.01 µg/L/min; AUC(0−∞) ([2]; PGF mice): 3205.99 µg/L/min; Cmax ([3]; Balb/c, mouse, plasma, po, 109.2 mg/kg, cmax, PGF tumor mice, mean): 75 ng/mL; half-life ([3]; Balb/c, mouse, plasma, po, 109.2 mg/kg, t1/2, PGF tumor mice, mean): 20.4 min; Tmax ([3]; Balb/c, mouse, plasma, po, 109.2 mg/kg, tmax, PGF tumor mice, mean): 18 min; AUC(0−t) ([3]; PGF tumor mice, plasma, mean): 2207.64 µg/L/min; AUC(0−∞) ([3]; PGF tumor mice, plasma, mean): 2452.12 µg/L/min
2 |  |  |  |  |  |  |  |  |  | O=[N+]([O-])c1ccc(OP(=O)(O)Oc2ccc([N+](=O)[O-])cc2)cc1 [BNPP, bis-p-nitrophenyl phosphate] |  | effect on metabolic rate of SNZ by gut microbiota ([5]; BNPP 0, 1, 5 and 10 mM): inhibited in a dose-dependent manner; inhibition rate of tyrosol production ([5]; BNPP 1 mM): 81.5%; inhibition rate of tyrosol production ([5]; BNPP 5 mM): 93.1%; inhibition rate of tyrosol production ([5]; BNPP 10 mM): 100.0%; prolongation of SNZ metabolism compared with control group ([5]; BNPP 10 mM, within 120 min): approximately 60 min
3 | increased gradually with incubation time | 126 ng/mL | 110 min | 36 min | 13158.45 µg/L/min | 13944.89 µg/L/min | 8918.61 µg/L/min | 9833.89 µg/L/min | a large amount | OCCc1ccc(O)cc1 [Tyrosol, tyrosol] | liver, kidney, stomach, small intestine, heart, spleen, lung, colon, and other organs and tissues | plasma concentration in PGF mice compared with normal group [2, 7]: lower than that in the normal group; plasma exposure in tumor mice compared with PGF tumor mice [3, 7]: significantly higher

From article PMC10568112 (Journal of Pharmaceutical Analysis, 2023)
